Measured values gathered from unrelated publications.
Compare with care: the assays were run in different laboratories.
Target: Mitogen-activated protein kinase kinase kinase kinase 5 (MAP4K5, Homo sapiens, UniProt Q9Y4K4)

| SMILES | test | setting | quantity | result |
| --- | --- | --- | --- | --- |
| CCCOc1ccc([C@@H]2[C@@H](C(=O)O)[C@H](c3ccc4c(c3)OCO4)CN2CC(=O)Nc2c(CC)cccc2CC)cc1 | cell-free assay, competition with immobilised ligand | 1 µM | remaining binding | 95% |
| O=C1Nc2ccc(Cl)cc2C1=Cc1cc(Cl)c(O)c(Cl)c1 | cell-free assay | 0.5 µM | remaining signal | 75.9% |
| Nc1ncnc2occ(-c3ccc(NC(=O)Nc4cc(C(F)(F)F)ccc4F)cc3)c12 | cell-free assay, inhibitor | 20 µM | remaining signal | 0% |
| c1ccc(N2CCN(Cc3nc4ccccc4[nH]3)CC2)nc1 | binding, competition with immobilised ligand | 1 µM | remaining binding | 100% |
| COc1ccnn2ncc(-c3ccnc(N(C)C)n3)c12 | binding | 1 µM | remaining binding | 100% |
| CC(C)(O)[C@H]1CC[C@H](Nc2ccc3ncc(-c4cccc(C(F)(F)F)c4)n3n2)CC1 | enzyme activity, inhibitor | 1 µM | remaining activity | 83.2% |
| COc1cc(/C=C/C(=O)CC(=O)/C=C/c2ccc(O)c(OC)c2)ccc1O | enzyme activity, inhibitor | 1 µM | activity vs control | 87% |
| Cc1nc(N2CC[C@@H](O)C2)ncc1-c1cc(C(F)(F)F)cc2[nH]ncc12 | binding, competition with immobilised ligand | 1 µM | remaining binding | 75% |
| Cc1ccc(NC(=O)c2ccc(CN3CCN(C)CC3)cc2)cc1Nc1nc(-c2cccnc2)cs1 | cell-free assay | 0.5 µM | remaining signal | 97% |
| COc1cc2ncnc(Nc3ccc(Oc4ccccc4)cc3C)c2cc1OC | enzyme activity, inhibitor | 1 µM | inhibition | 38% |
| COc1cc(Cl)c(C(=O)N[C@@H](CN[C@H]2CC[C@@H](N)CC2)Cc2ccc(C#N)cc2)cc1-c1ccc(CN[C@H](C)c2ccc(C)cc2)o1 | enzyme activity, inhibitor | 1 µM | remaining activity | 113% |
| Cc1sc(C(=O)NC2COC2)cc1-n1cc(NC(=O)Nc2c(F)cccc2Cl)cn1 | enzyme activity, inhibitor | 10 µM | remaining activity | 98.4% |
| COc1ccc(COc2ccc(Cc3cnc(N)nc3N)cc2OC)cc1 | cell-free assay | 0.5 µM | remaining signal | 97.4% |
| CNC(=O)Nc1ccc2c(c1)CC[C@@]21OC(=O)N(CC(=O)N(Cc2ccc(F)cc2)[C@@H](C)C(F)(F)F)C1=O | cell-free assay, competition with immobilised ligand | 1 µM | remaining binding | 88% |
| FC(F)(F)Oc1cccc(-c2cnc3ccc(-c4ccncc4)nn23)c1 | enzyme activity, inhibitor, radiometric | 5 µM | activity vs control | 74% |
| COCCOc1nc(-c2ccc(Cl)nc2)nc2c1CN(C(=O)c1ncn3ccccc13)CC2 | cell-free assay, competition with immobilised ligand | 0.1 µM | remaining binding | 91% |
| COc1cc(Nc2cnc(C#N)c(O[C@H](C)CN(C)C)n2)ncc1-c1cnn(C)c1 | enzyme activity, inhibitor, radiometric | 1 µM | remaining activity | 46% |
| C[C@@H]1CN(c2cc(-c3n[nH]c4ccc(OC5(C)CC5)cc34)ncn2)C[C@H](C)O1 | cell-free assay, competition with immobilised ligand | 0.1 µM | remaining binding | 100% |
| CC(C)(C)c1nc2c(s1)c1nc(N)ncc1c1ccc(NS(=O)(=O)c3c(F)cccc3F)c(F)c12 | enzyme activity, inhibitor, radiometric | 1 µM | remaining activity | 87% |
